Screening data: PubChem BioAssay, Johns Hopkins Ion Channel Center
Hits are enriched below; roughly 2.3% of the tested compounds scored in any of these assays.
TRPC6 activator: mouse TRPC6 channel activators, primary screen, cell-based, HEK293, membrane potential dye | Short transient receptor potential channel 6 (Mus musculus), Q61143 | HEK293-TRPC6 membrane potential dye fluorescence; stronger effect = higher value | B-score at 10 µM | hit rate 0.13% among 310,000 | AID 2550, 2010;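 active = B-score of the integrated fluorescence ratio above library mean plus 3 SD, and starting fluorescence ratio within library mean plus 5 SD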;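 also: higher score means more depolarization so channel activation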
TRPC4 block: inhibitors of mouse TRPC4 channel, primary screen, Fluo4 calcium, HEK293 TRPC4beta/mu-opioid cells; DAMGO-evoked Fluo4 calcium flux; stronger effect = lower value; B-score at 10 µM; hit rate 0.39% among 300,000; AID 2247, 2010;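 active = B-score over 3 SD under the library average, no early fluorescence shift, positive overall ratio signal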
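Signal: kinetic Fluo4 fluorescence imaging of calcium influx. Material: stable TRPC4beta/mu-opioid receptor HEK293 cells. Probe or stimulus: DAMGO in two steps, submaximal then maximal.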
TRPC6 inh: mouse TRPC6 channel inhibitors, primary screen, cell-based, HEK293, membrane potential dye. Short transient receptor potential channel 6 (Mus musculus), Q61143. ACh-evoked depolarization; stronger effect = lower value. B-score at 10 µM. hit rate 1.1% among 310,000;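 active = B-score under library mean minus 3 SD, initial fluorescence not abnormally high, positive integrated signal ratio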;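 also: B-score derived from integrated fluorescence ratio over the kinetic read; more negative B-score means stronger inhibition of depolarization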
TRPC4 act: activators of mouse TRPC4 channel, primary screen, Fluo4 calcium, HEK293 TRPC4beta/mu-opioid cells; B-score at 10 µM; Fluo4 calcium fluorescence; stronger effect = higher value; hit rate 0.49% among 310,000; Short transient receptor potential channel 4 (Mus musculus), Q9QUQ5;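 active = B-score above 5 SD of library B-scores, and initial fluorescence ratio not above library mean plus 5 SD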;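 also: positive B-score marks a calcium rise read as TRPC4 activation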
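Incubation: 45 min room-temperature Fluo4 loading, 110 s read / System: HEK293 cells stably co-expressing mouse TRPC4beta and mu-opioid receptor / Signal: Fluo4 fluorescence, kinetic / Control set: buffer (low) and maximal DAMGO (high) / Measure: integrated baseline-normalised fluorescence ratio, converted to per-well B score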
TRPC4 PAM: positive allosteric modulators of TRPC4, primary screen, cell-based, mouse TRPC4beta, HEK293 mu-opioid, Fluo-4 calcium; DAMGO EC20, Fluo-4 Ca2+ flux; stronger effect = higher value; hit rate 0.42% among 310,000; B-score at 10 µM;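 active = B-score of calcium response area above 5 SD of library B-scores, with initial fluorescence ratio within 5 SD of library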
Hits are given with their value.

CN(Cc1ccccc1)C(=O)CSc1nnc(-c2ccco2)n1-c1ccccc1 was read as TRPC6 activator inactive, TRPC4 block -7, TRPC6 inh inactive, TRPC4 act inactive and TRPC4 PAM inactive.
For CCCc1nc(NCc2ccccc2)c(C#N)c2c1CCCC2 the results were TRPC6 activator inactive, TRPC4 block inactive, TRPC6 inh inactive, TRPC4 act inactive and TRPC4 PAM inactive.
For COC(=O)CCCCCN1C(=O)/C(=C\c2ccncc2)SC1=S the results were TRPC6 activator inactive, TRPC4 block inactive, TRPC6 inh inactive, TRPC4 act inactive and TRPC4 PAM 10.
`C#CCOCCOCCOCCNc1nc(N2CCN(C(=O)C([C@@H](C)CC)n3cc(C(N)COC(=O)C(F)(F)F)nn3)CC2)nc(N2CCN(C(=O)[C@H](Cc3cc4ccccc4[nH]3)n3cc(C(N)CO)nn3)CC2)n1` (stereo not given in full) gave TRPC6 activator inactive, TRPC4 block -6, TRPC6 inh inactive, TRPC4 act 57 and TRPC4 PAM inactive.
CN(C)c1ccc(N2CC(C)(C)C2=O)cc1 was read as TRPC6 activator inactive, TRPC4 block inactive, TRPC6 inh inactive, TRPC4 act inactive and TRPC4 PAM inactive.
Screening Cc1nc2cc(N=NC3=C(O)CCCC3=O)ccc2s1 returned TRPC6 activator inactive, TRPC4 block inactive, TRPC6 inh inactive, TRPC4 act inactive and TRPC4 PAM inactive.
CN1C(=O)C2(Nc3ccccc3-c3nc4ccccc4n32)c2ccccc21 (stereo not given) was read as TRPC6 activator inactive, TRPC4 block -6, TRPC6 inh inactive, TRPC4 act inactive and TRPC4 PAM inactive.
Screening Fc1ccc(-n2nnc(-c3ncc[nH]3)n2)cc1 returned TRPC6 activator inactive, TRPC4 block inactive, TRPC6 inh inactive, TRPC4 act inactive and TRPC4 PAM inactive.
For COC(=O)c1sccc1NC(=O)CSc1ccccc1N the results were TRPC6 activator inactive, TRPC4 block inactive, TRPC6 inh inactive, TRPC4 act inactive and TRPC4 PAM inactive.
Screening Cc1ccc(S(=O)(=O)N(CC(=O)Nc2ccc(C(N)=O)cc2)C(=O)N2CCN(C)CC2)cc1 returned TRPC6 activator inactive, TRPC4 block inactive, TRPC6 inh inactive, TRPC4 act inactive and TRPC4 PAM inactive.
`CCOc1cc(CNC2CCCC2)cc(Cl)c1OCc1ccccc1` gave TRPC6 activator inactive, TRPC4 block -6, TRPC6 inh inactive, TRPC4 act inactive and TRPC4 PAM inactive.
CCOC(=O)Cc1csc(NC(=O)NC2(C(F)(F)F)Oc3cc(Cl)c(Cl)cc3O2)n1 was read as TRPC6 activator inactive, TRPC4 block -7, TRPC6 inh inactive, TRPC4 act inactive and TRPC4 PAM inactive.
COC(=O)c1ccc(CN2CCCC(C(=O)Nc3ccc(-c4ccn[nH]4)cc3)C2)cc1 (stereo not given) was read as TRPC6 activator inactive, TRPC4 block inactive, TRPC6 inh inactive, TRPC4 act 50 and TRPC4 PAM inactive.
For O=C1CC2(CCN(S(=O)(=O)c3ccccc3)CC2)Oc2ccccc21 the results were TRPC6 activator inactive, TRPC4 block inactive, TRPC6 inh inactive, TRPC4 act inactive and TRPC4 PAM 50.
Screening CCOc1ccc(CCNC(=O)C2CCCN(S(=O)(=O)N3CC(C)CC(C)C3)C2)cc1OCC (stereo not given) returned TRPC6 activator inactive, TRPC4 block inactive, TRPC6 inh inactive, TRPC4 act inactive and TRPC4 PAM inactive.
CC1CC(C)CN(CCCNC(=O)c2cn(C)c3ccc(S(=O)(=O)N4CCCC4)cc3c2=O)C1 (stereo not given) was read as TRPC6 activator inactive, TRPC4 block inactive, TRPC6 inh inactive, TRPC4 act 55 and TRPC4 PAM inactive.
`C/C(=N\NC(=O)C(C)Sc1ccccc1)c1ccc([N+](=O)[O-])cc1` (stereo not given) gave TRPC6 activator inactive, TRPC4 block inactive, TRPC6 inh inactive, TRPC4 act inactive and TRPC4 PAM inactive.
Screening Cc1ccc(NS(=O)(=O)c2cc(C(=O)NCc3ccccn3)ccc2Cl)cc1C returned TRPC6 activator inactive, TRPC4 block inactive, TRPC6 inh inactive, TRPC4 act inactive and TRPC4 PAM 11.
